OXTR potentiator – human OXTR potentiators, primary screen, fluorescence, CHO-OTR cells, Fluo-8 calcium; 320,000 compounds, 0.061% hits; activation, % at 3 µM; Oxytocin receptor (Homo sapiens), P30559; Fluo-8 calcium fluorescence, potentiator mode; 0% = oxytocin EC15, 100% = EC100;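 active = activation above that plate's cutoff, the mean activation of tested compounds plus 3 SD, cut at about 6.6% in these data, passing the limit was not always enough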;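 note: 100% uses oxytocin at 75 nM as the full agonist control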
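System: human OTR in CHO cells; Also added: sub-maximal oxytocin, roughly EC15; Timing: compound 6 min at room temperature before oxytocin, 100 s read; Technique: Fluo-8 intracellular calcium fluorescence, ex 470-495, em 515-575 nm; Controls: oxytocin EC15 low and EC100 high; Replication: singlicate.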
OXTR ag – human OXTR agonists, primary screen, fluorescence, CHO-OTR cells, Fluo-8 calcium; Fluo-8 calcium fluorescence; normalized: DMSO 0%, oxytocin 100%; Oxytocin receptor (Homo sapiens), P30559; activation, % at 3 µM; 320,000 compounds, 0.32% hits;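 active = activation above the mean of all tested compounds plus 3 SD, cutoff set per screening run, cut at about 20% in these data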;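 note: peak over basal fluorescence ratio from a 100 s FLIPR kinetic read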
V1aR counter – agonists of human V1a receptor, primary screen, counter-screen for OXTR agonist project, fluorescence, CHO-V1R cells. 320,000 compounds, 0.25% hits. AID 2797, 2010. Vasopressin V1a receptor (Homo sapiens), P37288. activation, % at 3 µM. Fluo-8 calcium fluorescence, agonist mode; 0% DMSO, 100% 3 nM vasopressin;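 active = activation above the mean activation of all tested compounds plus 3 SD, per screening run, cut at about 20% in these data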;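 note: signal is peak over basal fluorescence ratio across a 100 second FLIPR read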
OX1R antag-1 – OX1R (HCRTR1) antagonists, primary screen, fluorescence, CHO/OX1R cells, Fluo-8 calcium, orexin A | 330,000 compounds, 0.43% hits | inhibition, % at 5 µM | Fluo-8 calcium fluorescence;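 active = inhibition above its plate's threshold, mean inhibition of all tested compounds on the plate plus 3 SD, cut at about 37% in these data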;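 note: 0% = orexin A challenge wells and 100% = SB-334867-A antagonist wells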
Target sequence (O43613 whole entry, looked up): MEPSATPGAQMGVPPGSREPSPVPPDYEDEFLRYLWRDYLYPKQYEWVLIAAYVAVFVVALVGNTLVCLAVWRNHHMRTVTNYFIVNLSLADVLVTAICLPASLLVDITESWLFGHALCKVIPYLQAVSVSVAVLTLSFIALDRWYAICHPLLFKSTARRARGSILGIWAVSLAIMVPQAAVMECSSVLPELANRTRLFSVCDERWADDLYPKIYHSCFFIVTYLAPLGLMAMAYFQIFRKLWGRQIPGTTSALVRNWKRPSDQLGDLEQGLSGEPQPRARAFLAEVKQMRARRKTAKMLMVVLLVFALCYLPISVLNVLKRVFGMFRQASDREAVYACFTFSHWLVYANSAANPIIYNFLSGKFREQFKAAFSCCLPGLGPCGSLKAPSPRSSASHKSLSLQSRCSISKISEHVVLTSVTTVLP
OX1R antag-2 – antagonists of human orexin 1 receptor (OX1R); Orexin/Hypocretin receptor type 1 (Homo sapiens), O43613; OX1R-expressing cells, FRET antagonist read-out; inhibition, % at 6.6 µM; 330,000 compounds, 1.8% hits; in the data active = inhibition mostly above about 38%, no sharp cut-off; inactive = mostly below about 40%;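 note: 0% = agonist challenge alone and 100% = reference antagonist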
CHO parental Ca – ATP-evoked calcium signal inhibitors, parental CHO, primary screen, counter-screen for OX1R antagonist project, cell-based, fluorescence, Fluo-8 calcium dye. AID 463079, 2010. parental CHO-K1, ATP-induced calcium, Fluo-8 fluorescence. 330,000 compounds, 0.63% hits. inhibition, % at 5.6 µM;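 active = inhibition above that plate's mean sample inhibition plus 3 SD, cut at about 26% in these data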;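 note: 0% = ATP-challenged DMSO wells and 100% = DMSO wells without ATP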
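Assay system: parental CHO cells; Read-out basis: percent inhibition of ATP-evoked calcium rise, normalized to controls; Benchmarks: ATP and no-ATP DMSO wells; Compound dosing: single nominal dose of 5.6 µM per compound; Signal: Fluo-8 calcium dye fluorescence; Also added: ATP as calcium-mobilizing challenge; Repeats: singlicate.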
OXTR agonist cf – human OXTR agonists, confirmation, fluorescence, CHO-OTR cells, triplicate; shares compounds with OXTR ag; 390 compounds, 20% hits; Fluo-8 calcium fluorescence, agonist; activation, % at 3 µM;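 active = mean activation above about 20% derived from the earlier single-dose screen, limit read from the data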;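 note: peak over minimum fluorescence ratio per well during a 100 second FLIPR read; 0% = DMSO alone and 100% = oxytocin high control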
V1aR counter 3x – V1a receptor agonists, calcium signal, counter-screen for OXTR agonist project, triplicate, fluorescence, CHO-V1R cells. shares compounds with OXTR ag. Fluo-8 calcium fluorescence. activation, % at 3 µM. 390 compounds, 10% hits;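 active = mean activation over triplicate exceeds the hit threshold set in the earlier primary screen, cut at about 20% in these data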;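 note: peak over basal fluorescence ratio within a 100 second read; 0% = DMSO alone and 100% = 3 nM vasopressin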
The depositor's hits bear a star; . = no result given. Sampled rows, rich in hits. Any-hit rate of the full collection: about 2.7%.

SMILES	OXTR potentiator	OXTR ag	V1aR counter	OX1R antag-1	OX1R antag-2	CHO parental Ca	OXTR agonist cf	V1aR counter 3x
CCCCNC(=O)CCC(=O)NNc1nc2ccccc2c2nc(C)nn12	6	-1	0	-14	18	-1	.	.
Cc1cc(C)c2c(=O)n(CC(=O)Nc3ccc(Br)c(C)c3)sc2n1	-12	37*	20	-5	15	-2	10	7
N#Cc1ccncc1Sc1ccc(Cl)cc1	-9	-3	-1	-10	-5	-7	.	.
Clc1ccc(OCCN2CCN(c3ncnc4sccc34)CC2)cc1	-5	15	8	5	49*	11	.	.
COc1ccc(CC(=O)NC(=S)Nc2ccc(S(=O)(=O)NC(C)(C)C)cc2)cc1	-23	20*	17	23	5	17	17	15
Cc1ccc(Cl)cc1N1CCN(CC(=O)Nc2ccc(CN3CCCCC3)cc2)CC1	-14	28*	12	-5	14	-11	19	13
COc1ccc(N2C(=O)N3[C@@H]4c5ccccc5OC[C@@H]4[C@@H](c4ccccc4)[C@@]3(C)C2=O)cc1	0	1	0	-19	-1	-11	.	.
N#CC1=C(N)NC(SCC(=O)c2ccc(Br)cc2)=C(C#N)C12CCCCC2	-18	6	8	5	44	23	.	.
CC1(c2ccc(OC(F)F)cc2)NC(=O)N(CC(=O)Nc2ccc(Cl)cc2F)C1=O (stereo unspecified)	-16	34*	19	18	11	22	24*	22*
N#C/C(=C\c1ccc(N2CCOCC2)o1)C(=O)NCCc1ccccc1	-14	21*	19	19	26	12	23*	46*
Cc1ccccc1NC(=O)c1nnn(-c2ccc3c(c2)OCCO3)c1N	-16	21*	9	0	11	9	2	2
COC(=O)C(Cc1c[nH]c2ccccc12)NC(=O)C1CC1 (stereo unspecified)	-3	1	1	-3	13	-15	.	.
Cc1cc(OCC(=O)Nc2ccncc2)c(C)cc1Br	-10	21*	17	14	28	58*	11	10
c1ccc(-c2nc3ccccc3o2)nc1	-7	-1	0	-2	8	-5	.	.
CCOCCCNC(=S)N1CCN(Cc2ccc3c(c2)OCO3)CC1	-10	0	1	-16	14	8	.	.
COC(=O)c1ccccc1NC(=O)C1CCCO1 (stereo unspecified)	-7	-1	1	-22	1	-22	.	.
O=C(N1CCCCC1)N1CCN(S(=O)(=O)c2ccc(Cl)cc2)CC1	-24	27*	2	-19	21	-11	0	0
C[C@]12c3[nH]c4ccc(Cl)cc4c3CCN1C(=O)[C@@H](CC(=O)NCCC1=CCCCC1)C[C@@H]2C(=O)N1CCOCC1	.	.	.	-18	6	-25	.	.
Cc1[nH]c2ccccc2c1C(=O)C(C)OC(=O)C1CCC1 (stereo unspecified)	4	-1	-1	6	16	-2	.	.
COc1ccc(CN2CCN(CC(O)Cn3c4ccccc4c4ccccc43)CC2)cc1 (stereo unspecified)	-18	24*	12	6	12	12	8	4
COc1ccc(OC)c(NC(=O)Cc2nn(C)c(=O)c3ccccc23)c1	-20	20*	7	9	24	-2	7	9
Cn1ccc(C(=O)Nc2sc3c(c2C(N)=O)CCCCC3)n1	-2	0	1	-15	18	-3	.	.
Cn1c(=O)c2c(nc(NCC3CCCC(CN)C3)n2Cc2ccc(Cl)cc2Cl)n(C)c1=O (stereo unspecified)	-3	-2	0	-34	-4	-21	.	.
COc1cccc(C(=O)Nc2ccc(NC(=O)Cc3ccccc3)cc2)c1	-5	24*	2	-8	3	-9	0	0
COc1ccc(NC(=O)NNC(=O)c2ccccc2-n2cccc2)cc1OC	-15	-1	0	-8	10	-18	.	.
SMILES	OXTR potentiator	OXTR ag	V1aR counter	OX1R antag-1	OX1R antag-2	CHO parental Ca	OXTR agonist cf	V1aR counter 3x
CCOc1ccc(NC(=O)c2nsc(Cl)c2Cl)cc1	-8	-2	-1	-12	16	-1	.	.
OC(c1cc(C(F)(F)F)nc2c(C(F)(F)F)cccc12)C1CCCCN1 (stereo unspecified)	-16	24*	11	-5	1	4	9	8
COc1cccc(CNC(=O)COC(=O)CCc2cc(OC)c(OC)c(OC)c2)c1	-8	0	2	-19	7	-8	.	.
O=C(NC(=S)NNC(=O)[C@H]1C[C@@H]1c1ccccc1)c1ccc(F)cc1	-19	35*	18	-26	7	-9	22*	39*
COc1ccc(/C=C/C(=O)NC(=S)NNC(=O)c2cccs2)cc1	-35	26*	17	-18	3	6	6	8
Cc1csc(NC(=O)c2cc[n+]([O-])cc2)n1	-4	1	0	-17	7	-6	.	.
CCN(CC)c1ccc2cc(C(N)=O)c(=N)oc2c1	-12	1	1	-28	71	-14	.	.
CCOC(=O)c1c(CSc2ccc(CC)cc2)oc2ccc(O)c(CN(C)C)c12	-18	25*	14	36	-11	67*	1	4
CCCCNC(=S)Nc1ccc(Cl)cc1	-5	3	3	3	16	5	.	.
CSc1ccc2c(c1)C(N1CCN(C)CC1)Cc1ccc(F)cc1S2 (stereo unspecified)	-8	26*	10	-8	6	2	4	1
NS(=O)(=O)c1ccc(CCNCc2cc(Cl)ccc2OCc2ccccc2)cc1	-23	22*	17	-10	5	6	8	8
CC(=O)c1ccc(N2CCN(c3ccccc3O)CC2)c([N+](=O)[O-])c1	-33	23*	15	63*	79*	44*	14	13

Compound activity as filed in PubChem.
